MIC data for 11 compounds are collected here from ChEMBL document CHEMBL1151223, “Antimycotic spirostanol saponins from Solanum hispidum leaves and their structure-activity relationships” (2004).

Converted amounts (≈) assume the structure as drawn. Some results are limits rather than exact numbers.

One experiment has as its system Trichophyton rubrum. Briefly: Antimycotic activity against Trichophyton rubrum ATCC 28188 after 72 hrs. The experiment is classed as functional. The settings on record: ATCC 28188, 72 h. In short, it runs like this: (§1)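 Agar dilution MIC on Sabouraud glucose agar; the filamentous fungi were maintained on potato dextrose agar at 27 °C. DMSO stocks were diluted 2-fold and added to the medium: pure compounds 400-3.125 µg/mL, extracts 10-1.25 mg/mL, references 128-1 µg/mL; final DMSO at most 2%. A hemocytometer-counted spore inoculum was loop-applied to the agar surface, and plates were incubated at 29 °C for 72 h. MIC was the lowest concentration with no visible growth; run in triplicate.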

The subject of experiment [1] is Candida albicans. Briefly: Antimycotic activity against Candida albicans ATCC 10231 after 24 hrs. The settings on record: ATCC 10231, 24 h.
Experiment [2] deals with Trichophyton mentagrophytes. Briefly: Antimycotic activity against Trichophyton mentagrophytes ATCC 28185 after 72 hrs. The experiment is classed as functional. As to conditions: ATCC 28185, 72 h. In short, it runs like this:
as §1

Another experiment has as its system Aspergillus niger. Briefly: Antimycotic activity against Aspergillus niger ATCC 10335 after 48 hrs. The settings on record: ATCC 10335, 48 h.
The test system of experiment [3] is Candida albicans. The experiment in a line: Antimycotic activity against Candida albicans ATCC 10231 after 48 hrs. The experiment is classed as functional.

As usually defined, the MIC is the least concentration at which growth counts as inhibited. High values mean a need for much substance, low ones inhibition by little substance. On to `C[C@H]1CC[C@@]2(OC1)O[C@H]1C[C@H]3[C@@H]4C[C@H](O[C@@H]5O[C@H](C)[C@@H](O)[C@H](O)[C@H]5O)[C@H]5C[C@@H](O)CC[C@]5(C)[C@H]4CC[C@]3(C)[C@H]1[C@@H]2C`, for which the MIC in the experiment on Trichophyton rubrum was 50 µg/mL (≈ 86.4 µM); against Candida albicans [1] it was greater than 400 µg/mL; in experiment [2], 25 µg/mL (≈ 43.2 µM); in the experiment on Aspergillus niger, greater than 400 µg/mL.
`C[C@H]1CO[C@@]2(O[C@H]3C[C@H]4[C@@H]5C[C@H](O[C@@H]6O[C@H](C)[C@@H](O)[C@H](O[C@@H]7O[C@H](C)[C@@H](O)[C@H](O)[C@@H]7O)[C@H]6O)[C@H]6C[C@@H](O)CC[C@]6(C)[C@H]5CC[C@]4(C)[C@H]3[C@@H]2C)[C@@H](O)C1`: the MIC (in the experiment on Trichophyton rubrum; in the experiment with Candida albicans [1]; in experiment [2]; in the experiment on Aspergillus niger) was 200 µg/mL (≈ 270 µM) in each case.
Regarding `C[C@@H]1CC[C@@]2(OC1)O[C@H]1C[C@H]3[C@@H]4C[C@H](O[C@@H]5OC[C@@H](O)[C@H](O)[C@H]5O)[C@H]5C[C@@H](O)CC[C@]5(C)[C@H]4CC[C@]3(C)[C@H]1[C@@H]2C`, the MIC in the experiment with Trichophyton rubrum was 100 µg/mL (≈ 177 µM); against Candida albicans [1] it was 200 µg/mL (≈ 354 µM); in experiment [2] it was 100 µg/mL (≈ 177 µM); with Aspergillus niger, greater than 400 µg/mL.
With `C[C@@H]1CO[C@@]2(O[C@H]3C[C@H]4[C@@H]5C[C@H](O[C@@H]6O[C@H](C)[C@@H](O)[C@H](O[C@@H]7OC[C@@H](O)[C@H](O)[C@H]7O)[C@H]6O)[C@H]6C[C@@H](O)CC[C@]6(C)[C@H]5CC[C@]4(C)[C@H]3[C@@H]2C)[C@@H](O)C1`, the minimal inhibitory concentration (MIC) was 25 µg/mL (≈ 34.4 µM) in the experiment on Trichophyton rubrum, greater than 400 µg/mL in the experiment with Candida albicans [1], 25 µg/mL (≈ 34.4 µM) in experiment [2] and greater than 400 µg/mL in the experiment with Aspergillus niger.
`C[C@@H]1CC[C@@]2(OC1)O[C@H]1C[C@H]3[C@@H]4C[C@H](O[C@@H]5O[C@H](C)[C@@H](O)[C@H](O)[C@H]5O)[C@H]5C[C@@H](O)CC[C@]5(C)[C@H]4CC[C@]3(C)[C@H]1[C@@H]2C`: the MIC is 50 µg/mL (≈ 86.4 µM) against Trichophyton rubrum, 200 µg/mL (≈ 346 µM) with Candida albicans [1], 25 µg/mL (≈ 43.2 µM) in experiment [2] and greater than 400 µg/mL with Aspergillus niger.
The corresponding values for `C[C@@H]1CO[C@@]2(O[C@H]3C[C@H]4[C@@H]5C[C@H](O[C@@H]6O[C@H](C)[C@@H](O)[C@H](O[C@@H]7OC[C@@H](O)[C@H](O)[C@H]7O)[C@H]6O)[C@H]6C[C@@H](O)CC[C@]6(C)[C@H]5CC[C@]4(C)[C@H]3[C@@H]2C)[C@H](O)C1` are 100 µg/mL (≈ 138 µM), greater than 400 µg/mL, 100 µg/mL (≈ 138 µM) and greater than 400 µg/mL.
The corresponding values for `C[C@H]1CC[C@@]2(OC1)O[C@H]1C[C@H]3[C@@H]4C[C@H](O[C@@H]5O[C@H](C)[C@@H](O)[C@H](O[C@@H]6OC[C@@H](O)[C@H](O)[C@H]6O)[C@H]5O)[C@H]5C[C@@H](O)CC[C@]5(C)[C@H]4CC[C@]3(C)[C@H]1[C@@H]2C` are 25 µg/mL (≈ 35.2 µM), greater than 400 µg/mL, 25 µg/mL (≈ 35.2 µM) and greater than 400 µg/mL.
As for `C[C@@H]1CC[C@@]2(OC1)O[C@H]1C[C@H]3[C@@H]4C[C@H](O[C@@H]5O[C@H](C)[C@@H](O)[C@H](O[C@@H]6O[C@H](C)[C@@H](O)[C@H](O)[C@@H]6O)[C@H]5O)[C@H]5C[C@@H](O)CC[C@]5(C)[C@H]4CC[C@]3(C)[C@H]1[C@@H]2C`, the MIC in the experiment on Trichophyton rubrum turned out to be 50 µg/mL (≈ 69 µM); in the experiment with Candida albicans [1], 200 µg/mL (≈ 276 µM); in experiment [2] it was 200 µg/mL (≈ 276 µM); against Aspergillus niger, 400 µg/mL (≈ 552 µM).
As for `Clc1ccc(COC(Cn2ccnc2)c2ccc(Cl)cc2Cl)c(Cl)c1` (stereo not given) [MICONAZOLE], the MIC in the experiment on Trichophyton rubrum was 4 µg/mL (≈ 9.61 µM); in experiment [2], 4 µg/mL (≈ 9.61 µM); in the experiment on Aspergillus niger it was 8 µg/mL (≈ 19.2 µM).
With NYSTATIN, the MIC with Candida albicans [3] worked out at 8 µg/mL.
For `C[C@@H]1CC[C@@]2(OC1)O[C@H]1C[C@H]3[C@@H]4C[C@H](O[C@@H]5O[C@H](C)[C@@H](O)[C@H](O[C@@H]6OC[C@@H](O)[C@H](O)[C@H]6O)[C@H]5O)[C@H]5C[C@@H](O)CC[C@]5(C)[C@H]4CC[C@]3(C)[C@H]1[C@@H]2C`, the MIC was 12.5 µg/mL (≈ 17.6 µM) in the experiment on Trichophyton rubrum, 200 µg/mL (≈ 281 µM) against Candida albicans [1], 12.5 µg/mL (≈ 17.6 µM) in experiment [2] and 100 µg/mL (≈ 141 µM) against Aspergillus niger.
